For assay [1], the target named is T1, Beta-secretase 1 (Homo sapiens, UniProt P56817). Nature of the assay: Inhibition of human recombinant BACE1 using fluorescent peptide substrate at 10 ug/ml after 5 mins. The essentials:
(§1)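 FRET assay using a peptide substrate carrying a fluorophore and quencher on either side of a β-secretase cleavage site. Recombinant human BACE-1 was diluted in 0.1 M sodium acetate (pH 4.0) and added to the samples, then shaken 5 min. Fluorogenic Peptide Substrate IV in the same buffer was added and shaken 5 min. Read-out: ex 320 nm/em 405 nm; activity taken as ΔF/min relative to standard.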

For assay [2], the target named is T1, Beta-secretase 1. Nature of the assay: Inhibition of human recombinant BACE1 using fluorescent peptide substrate after 5 mins. The procedure, abridged:
as §1

Data on 31 compounds can be found in ChEMBL document CHEMBL1157871, “Synthesis and preliminary evaluation of peptidomimetic inhibitors of human beta-secretase” (Eur J Med Chem, 2010).

T1 sequence (P56817 whole entry): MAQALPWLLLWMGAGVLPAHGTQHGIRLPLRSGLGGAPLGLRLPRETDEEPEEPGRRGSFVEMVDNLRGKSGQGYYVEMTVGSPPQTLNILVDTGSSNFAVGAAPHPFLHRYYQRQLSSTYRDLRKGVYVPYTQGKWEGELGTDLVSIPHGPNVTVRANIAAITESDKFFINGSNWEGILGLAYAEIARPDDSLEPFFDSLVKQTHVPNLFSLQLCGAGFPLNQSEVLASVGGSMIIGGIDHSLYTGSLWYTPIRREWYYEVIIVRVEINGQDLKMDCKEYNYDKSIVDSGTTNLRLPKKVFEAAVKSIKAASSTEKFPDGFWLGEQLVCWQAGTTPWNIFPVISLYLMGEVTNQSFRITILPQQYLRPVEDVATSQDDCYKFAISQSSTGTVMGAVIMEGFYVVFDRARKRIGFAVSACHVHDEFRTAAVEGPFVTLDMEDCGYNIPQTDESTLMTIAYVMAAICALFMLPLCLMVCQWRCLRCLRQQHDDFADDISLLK

Consider `CC(C)CNC(=O)[C@H](C)C[C@H](O)[C@H](CC(C)C)NC(=O)[C@H](Cc1ccccc1)NC(=O)c1ccc(Cl)cc1Cl`, for which, at Beta-secretase 1 [1], the inhibition (commonly the change of the read-out against control, counted positive when it falls) came to 20.3%. Consider `CC(C)CNC(=O)[C@H](C)C[C@H](O)[C@H](CC(C)C)NC(=O)[C@H](Cc1ccccc1)NC(=O)[C@H](CC(C)C)NC(=O)OC(C)(C)C`, for which the inhibition on Beta-secretase 1 [1] was 54.6%. Further, the IC50 – broadly, the concentration needed to halve the response being measured – at Beta-secretase 1 [2] was 2.31 µM. Turning to `CC(C)CNC(=O)[C@H](C)C[C@H](O)[C@H](CC(C)C)NC(=O)[C@H](Cc1ccc([N+](=O)[O-])cc1)NC(=O)c1ccc(Cl)cc1Cl`, the inhibition on Beta-secretase 1 [1] stood at 22.2%. In addition, on Beta-secretase 1 [2], the IC50 is 4.24 µM. Regarding `CC(C)CNC(=O)[C@H](C)C[C@H](O)[C@H](CC(C)C)NC(=O)[C@H](Cc1ccccc1)NC(=O)/C=C/c1ccc(C(F)(F)F)cc1`, the inhibition on Beta-secretase 1 [1] was 59.7%. For the same compound, the IC50 at Beta-secretase 1 [2] worked out at 19.5 µM.

`CC(C)CNC(=O)[C@H](C)C[C@H](O)[C@H](CC(C)C)NC(=O)[C@H](Cc1ccc([N+](=O)[O-])cc1)NC(=O)/C=C/c1ccccc1`: the inhibition at Beta-secretase 1 [1] was found to be 37.2%.

Consider `COc1ccc(C(=O)N[C@@H](Cc2ccccc2)C(=O)N[C@@H](CC(C)C)[C@@H](O)C[C@@H](C)C(=O)NCC(C)C)cc1OC`, for which the inhibition on Beta-secretase 1 [1] amounted to 14.7%.

For the compound `CC(C)CNC(=O)[C@H](C)C[C@H](O)[C@H](CC(C)C)NC(=O)[C@H](Cc1ccccc1)NC(=O)c1ccccc1`, on Beta-secretase 1 [1], the inhibition was found to be 11.2%. On Beta-secretase 1 [2], the 50% inhibitory concentration (IC50) is 6.93 µM. Take `CC[C@H](C)[C@H](NC(=O)OC(C)(C)C)C(=O)N[C@@H](Cc1ccccc1)C(=O)N[C@@H](CC(C)C)[C@@H](O)C[C@@H](C)C(=O)NCC(C)C`: on Beta-secretase 1 [1], the inhibition was -0.71%. On to `CC(C)CNC(=O)[C@H](C)C[C@H](O)[C@H](CC(C)C)NC(=O)[C@H](Cc1ccccc1)NC(=O)c1ccc([N+](=O)[O-])cc1`, for which the inhibition at Beta-secretase 1 [1] is 1.47%. At Beta-secretase 1 [2], the half-inhibitory concentration (IC50) worked out at 15.7 µM. On to `CC(C)C[C@H](NC(=O)[C@H](CO)NC(=O)/C=C/c1ccc(C(F)(F)F)cc1)[C@@H](O)C[C@@H](C)C(=O)NCc1ccccc1`, for which, on Beta-secretase 1 [1], the inhibition came to 16.4%. For the compound `CC(C)CNC(=O)[C@H](C)C[C@H](O)[C@H](CC(C)C)NC(=O)[C@H](Cc1ccc([N+](=O)[O-])cc1)NC(=O)c1ccc([N+](=O)[O-])cc1`, at Beta-secretase 1 [1], the inhibition came out at 10.5%. For the same compound, on Beta-secretase 1 [2], the IC50 was 2.64 µM.

For the compound `CC(C)CNC(=O)[C@H](C)C[C@H](O)[C@H](CC(C)C)NC(=O)[C@H](Cc1ccc([N+](=O)[O-])cc1)NC(=O)c1cccc(Cl)c1`, at Beta-secretase 1 [1], the inhibition was 25.7%.

Turning to `CC(C)CNC(=O)[C@H](C)C[C@H](O)[C@H](CC(C)C)NC(=O)[C@H](Cc1ccccc1)NC(=O)/C=C/c1ccccc1`, on Beta-secretase 1 [1], the inhibition was found to be 22.8%. `CC(C)CNC(=O)[C@H](C)C[C@H](O)[C@H](CC(C)C)NC(=O)[C@H](Cc1ccccc1)NC(=O)c1cccc(Cl)c1`: the inhibition at Beta-secretase 1 [1] is 16.9%. As for `CC(C)CNC(=O)[C@H](C)C[C@H](O)[C@H](CC(C)C)NC(=O)[C@H](Cc1ccc([N+](=O)[O-])cc1)NC(=O)/C=C/c1ccc(C(F)(F)F)cc1`, on Beta-secretase 1 [1], the inhibition is 0.13%. The half-maximal inhibitory concentration (IC50) on Beta-secretase 1 [2] is 3.79 µM. As to `CC(C)CNC(=O)[C@H](C)C[C@H](O)[C@@H](NC(=O)[C@H](Cc1ccccc1)NC(=O)OC(C)(C)C)C(C)C`, at Beta-secretase 1 [1], the inhibition is 25.8%. With `CC(C)CNC(=O)[C@H](C)C[C@H](O)[C@H](CC(C)C)NC(=O)[C@H](Cc1ccc([N+](=O)[O-])cc1)NC(=O)c1ccc2c(c1)OCO2`, the inhibition at Beta-secretase 1 [1] worked out at 40.3%. With `CC(C)[C@H](NC(=O)[C@H](Cc1ccccc1)NC(=O)OC(C)(C)C)[C@@H](O)C[C@@H](C)C(=O)NCc1ccccc1`, the inhibition on Beta-secretase 1 [1] is 23%. `CC(C)CNC(=O)[C@H](C)C[C@H](O)[C@H](CC(C)C)NC(=O)[C@H](Cc1ccc([N+](=O)[O-])cc1)NC(=O)c1cc([N+](=O)[O-])cc([N+](=O)[O-])c1`: the inhibition at Beta-secretase 1 [1] is 7.61%. Regarding `CC(C)CNC(=O)[C@H](C)C[C@H](O)[C@@H](NC(=O)[C@H](Cc1ccc([N+](=O)[O-])cc1)NC(=O)OC(C)(C)C)C(C)C`, the inhibition at Beta-secretase 1 [1] turned out to be 30.1%. Same read-out and setting: the figure for `CC(C)[C@H](NC(=O)[C@H](CO)NC(=O)OC(C)(C)C)[C@@H](O)C[C@@H](C)C(=O)NCc1ccccc1` is 50.5%. On to `COc1ccc(C(=O)N[C@@H](Cc2ccc([N+](=O)[O-])cc2)C(=O)N[C@@H](CC(C)C)[C@@H](O)C[C@@H](C)C(=O)NCC(C)C)cc1OC`, for which, at Beta-secretase 1 [1], the inhibition worked out at 18.3%. Besides, the IC50 at Beta-secretase 1 [2] came to 3.81 µM. As for `COc1ccc(CC(=O)N[C@@H](CO)C(=O)N[C@@H](CC(C)C)[C@@H](O)C[C@@H](C)C(=O)NCc2ccccc2)cc1`, the inhibition at Beta-secretase 1 [1] turned out to be 25.1%. Take `CC(C)CNC(=O)[C@H](C)C[C@H](O)[C@H](CC(C)C)NC(=O)[C@H](Cc1ccc([N+](=O)[O-])cc1)NC(=O)c1cccc2ccccc12`: the inhibition at Beta-secretase 1 [1] is -4.43%.

Consider `CC(C)[C@H](NC(=O)OC(C)(C)C)C(=O)N[C@@H](Cc1ccccc1)C(=O)N[C@@H](C(C)C)[C@@H](O)C[C@@H](C)C(=O)NCc1ccccc1`, for which, on Beta-secretase 1 [1], the inhibition was -1.56%. As to `CC[C@H](C)[C@H](NC(=O)OC(C)(C)C)C(=O)N[C@@H](Cc1ccccc1)C(=O)N[C@@H](C(C)C)[C@@H](O)C[C@@H](C)C(=O)NCc1ccccc1`, at Beta-secretase 1 [1], the inhibition was -2.46%. Take `CC(C)CNC(=O)[C@H](C)C[C@H](O)[C@H](CC(C)C)NC(=O)[C@H](Cc1ccccc1)NC(=O)c1ccc2c(c1)OCO2`: the inhibition at Beta-secretase 1 [1] was determined as 16.2%. In addition, the IC50 at Beta-secretase 1 [2] turned out to be 8.07 µM. For the compound `CC(C)CNC(=O)[C@H](C)C[C@H](O)[C@H](CC(C)C)NC(=O)[C@H](Cc1ccccc1)NC(=O)c1cc([N+](=O)[O-])cc([N+](=O)[O-])c1`, on Beta-secretase 1 [1], the inhibition worked out at 0.91%.

`CC(C)C[C@H](NC(=O)OC(C)(C)C)C(=O)N[C@@H](Cc1ccccc1)C(=O)N[C@@H](CC(C)C)[C@@H](O)C[C@@H](C)C(=O)NCc1ccccc1`: on Beta-secretase 1 [1], the inhibition came to 0.91%. As to `CC(C)CNC(=O)[C@H](C)C[C@H](O)[C@H](CC(C)C)NC(=O)[C@H](Cc1ccccc1)NC(=O)c1cccc2ccccc12`, the inhibition on Beta-secretase 1 [1] is -0.1%. At Beta-secretase 1 [2], the IC50 was 4.67 µM. `CC(C)CNC(=O)[C@H](C)C[C@H](O)[C@H](CC(C)C)NC(=O)[C@H](Cc1ccccc1)NC(=O)[C@@H](NC(=O)OC(C)(C)C)C(C)C`: the inhibition on Beta-secretase 1 [1] is -2.37%.
